{"source": "ChEMBL document CHEMBL1142492", "about": "(J Med Chem, 2008)", "key": {"[1]": {"target": "Glutamate NMDA receptor (Rattus norvegicus) (UniProt P35439+Q00959+Q00960+Q00961+Q62645+Q8VHN2+Q9R1M7)", "experiment": "Displacement of phencyclidine from rat NMDA receptor at 3 uM", "format": "protein-complex assay", "summary_of_the_method": "(§1)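 Counter-screen binding/enzyme panel at single 3 μM, n=2; results as percent inhibition. Species per target as listed (rat NMDA, GABAA sites; human receptors, transporters; rabbit ACE).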"}, "[2]": {"target": "Bone morphogenetic protein receptor type-2 (Homo sapiens) (UniProt Q13873)", "experiment": "Inhibition of BMPR2 at 3 uM"}, "[3]": {"target": "Vascular endothelial growth factor receptor 2 (Homo sapiens) (UniProt P35968)", "experiment": "Inhibition of VEGFR2 at 3 uM"}, "[4]": {"target": "Casein kinase I isoform alpha-like (Homo sapiens) (UniProt Q8N752)", "experiment": "Inhibition of CSNK1A1L at 3 uM"}, "[5]": {"target": "Dual specificity testis-specific protein kinase 1 (Homo sapiens) (UniProt Q15569)", "sequence (Q15569 whole entry, looked up)": "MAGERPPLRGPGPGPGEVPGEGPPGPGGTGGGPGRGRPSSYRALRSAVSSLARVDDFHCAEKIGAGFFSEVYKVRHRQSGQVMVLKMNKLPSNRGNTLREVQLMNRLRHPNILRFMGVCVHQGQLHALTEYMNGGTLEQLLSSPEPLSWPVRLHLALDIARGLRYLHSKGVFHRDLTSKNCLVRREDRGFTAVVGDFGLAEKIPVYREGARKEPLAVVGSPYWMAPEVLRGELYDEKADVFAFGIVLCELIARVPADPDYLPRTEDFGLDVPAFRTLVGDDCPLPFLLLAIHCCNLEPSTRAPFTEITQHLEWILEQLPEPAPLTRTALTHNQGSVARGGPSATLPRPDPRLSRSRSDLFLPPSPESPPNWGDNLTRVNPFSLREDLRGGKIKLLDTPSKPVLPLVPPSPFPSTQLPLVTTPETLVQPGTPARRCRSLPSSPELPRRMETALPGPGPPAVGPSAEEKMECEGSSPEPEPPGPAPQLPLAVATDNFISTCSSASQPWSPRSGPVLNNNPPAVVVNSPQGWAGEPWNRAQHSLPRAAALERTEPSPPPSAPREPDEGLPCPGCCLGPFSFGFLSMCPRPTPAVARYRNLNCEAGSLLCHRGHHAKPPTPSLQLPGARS", "experiment": "Inhibition of TESK1 at 3 uM"}, "[6]": {"target": "Mitogen-activated protein kinase kinase kinase kinase 1 (Homo sapiens) (UniProt Q92918)", "experiment": "Inhibition of MAP4K1 at 3 uM"}, "[7]": {"target": "Activin receptor type-1-like (Homo sapiens) (UniProt P37023)", "experiment": "Inhibition of ACVRL1 at 3 uM"}, "[8]": {"target": "Aurora kinase B (Homo sapiens) (UniProt Q96GD4)", "sequence (Q96GD4 whole entry)": "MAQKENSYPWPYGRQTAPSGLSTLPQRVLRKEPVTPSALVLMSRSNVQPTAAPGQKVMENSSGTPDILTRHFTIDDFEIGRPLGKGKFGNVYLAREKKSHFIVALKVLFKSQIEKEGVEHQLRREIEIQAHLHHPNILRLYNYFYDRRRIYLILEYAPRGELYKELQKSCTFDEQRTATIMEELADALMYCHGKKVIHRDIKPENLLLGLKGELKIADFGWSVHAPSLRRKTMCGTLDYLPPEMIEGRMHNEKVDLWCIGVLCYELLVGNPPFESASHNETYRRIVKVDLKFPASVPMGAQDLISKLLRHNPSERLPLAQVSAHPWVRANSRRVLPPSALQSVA", "experiment": "Inhibition of AURKB at 3 uM"}, "[9]": {"target": "Beta-1 adrenergic receptor (Homo sapiens) (UniProt P08588)", "sequence (P08588 whole entry, looked up)": "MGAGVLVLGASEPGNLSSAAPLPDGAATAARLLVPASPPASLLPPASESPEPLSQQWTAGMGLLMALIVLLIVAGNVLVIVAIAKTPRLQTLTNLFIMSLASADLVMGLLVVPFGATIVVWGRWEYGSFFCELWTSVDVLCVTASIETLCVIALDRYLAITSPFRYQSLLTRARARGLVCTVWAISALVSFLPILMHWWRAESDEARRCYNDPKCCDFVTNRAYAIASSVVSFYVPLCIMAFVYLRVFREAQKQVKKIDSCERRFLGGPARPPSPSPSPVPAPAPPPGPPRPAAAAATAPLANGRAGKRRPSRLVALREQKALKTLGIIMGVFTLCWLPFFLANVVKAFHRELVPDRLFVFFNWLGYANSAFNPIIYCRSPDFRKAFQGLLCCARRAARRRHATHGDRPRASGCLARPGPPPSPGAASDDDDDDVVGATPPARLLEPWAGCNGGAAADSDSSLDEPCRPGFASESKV", "experiment": "Inhibition of human adrenergic beta-1 receptor at 3 uM", "summary_of_the_method": "as §1"}, "[10]": {"target": "Serine/threonine-protein kinase DCLK3 (Homo sapiens) (UniProt Q9C098)", "experiment": "Inhibition of DCAMKL3 at 3 uM"}, "[11]": {"target": "Rho-associated protein kinase 2 (Homo sapiens, UniProt O75116)", "sequence (O75116 whole entry, looked up)": "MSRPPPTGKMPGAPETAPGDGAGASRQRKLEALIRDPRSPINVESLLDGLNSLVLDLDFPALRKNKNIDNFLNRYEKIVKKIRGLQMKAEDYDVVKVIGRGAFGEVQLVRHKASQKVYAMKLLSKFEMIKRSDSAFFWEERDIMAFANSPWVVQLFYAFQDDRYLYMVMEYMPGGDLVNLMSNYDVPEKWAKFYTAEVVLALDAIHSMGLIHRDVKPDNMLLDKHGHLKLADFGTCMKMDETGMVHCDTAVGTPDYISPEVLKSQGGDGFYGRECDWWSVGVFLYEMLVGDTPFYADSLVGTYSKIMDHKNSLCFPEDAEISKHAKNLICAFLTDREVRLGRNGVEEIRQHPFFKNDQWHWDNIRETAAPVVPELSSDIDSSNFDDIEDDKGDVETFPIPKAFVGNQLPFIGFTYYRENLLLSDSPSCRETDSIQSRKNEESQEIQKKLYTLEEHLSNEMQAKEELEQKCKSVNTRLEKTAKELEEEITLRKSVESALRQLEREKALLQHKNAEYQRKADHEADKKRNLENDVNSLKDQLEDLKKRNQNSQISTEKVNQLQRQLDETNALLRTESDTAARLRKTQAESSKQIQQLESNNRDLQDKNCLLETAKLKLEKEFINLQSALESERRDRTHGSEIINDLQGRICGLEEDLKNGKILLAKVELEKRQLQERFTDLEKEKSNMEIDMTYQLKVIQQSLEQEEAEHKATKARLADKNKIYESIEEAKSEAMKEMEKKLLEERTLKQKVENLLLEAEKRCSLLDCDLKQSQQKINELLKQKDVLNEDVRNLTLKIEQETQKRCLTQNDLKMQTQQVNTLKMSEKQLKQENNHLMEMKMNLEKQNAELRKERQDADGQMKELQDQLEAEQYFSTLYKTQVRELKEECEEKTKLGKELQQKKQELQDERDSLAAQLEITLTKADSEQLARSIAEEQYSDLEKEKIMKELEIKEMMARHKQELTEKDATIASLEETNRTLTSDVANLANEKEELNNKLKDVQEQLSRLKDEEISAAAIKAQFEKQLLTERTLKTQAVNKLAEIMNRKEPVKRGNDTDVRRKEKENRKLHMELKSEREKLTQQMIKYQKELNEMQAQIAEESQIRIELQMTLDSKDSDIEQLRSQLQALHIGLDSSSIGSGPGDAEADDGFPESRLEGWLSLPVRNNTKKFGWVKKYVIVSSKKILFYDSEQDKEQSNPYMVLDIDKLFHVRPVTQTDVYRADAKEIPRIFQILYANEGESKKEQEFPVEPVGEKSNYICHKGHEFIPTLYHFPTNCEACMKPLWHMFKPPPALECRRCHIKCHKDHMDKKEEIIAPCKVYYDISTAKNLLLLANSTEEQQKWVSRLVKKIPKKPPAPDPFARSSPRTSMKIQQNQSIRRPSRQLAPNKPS", "experiment": "Inhibition of ROCK2 at 3 uM"}, "[12]": {"test_system": "Epidermal growth factor receptor (Homo sapiens), P00533 [G719C]", "experiment": "Inhibition of EGFR G719C mutant at 3 uM", "format": "protein assay"}, "[13]": {"target": "Phosphatidylinositol 4,5-bisphosphate 3-kinase catalytic subunit gamma isoform (Homo sapiens) (UniProt P48736)", "experiment": "Inhibition of PIK3CG at 3 uM"}, "[14]": {"target": "Discoidin domain-containing receptor 2 (Homo sapiens) (UniProt Q16832)", "experiment": "Inhibition of DDR2 at 3 uM"}, "[15]": {"test_system": "Mast/stem cell growth factor receptor Kit (Homo sapiens), P10721 [V559D,T670I]", "experiment": "Inhibition of KIT V559D,T670I mutant at 3 uM"}, "[16]": {"target": "Serine/threonine-protein kinase 32C (Homo sapiens) (UniProt Q86UX6)", "experiment": "Inhibition of YANK3 at 3 uM"}, "[17]": {"target": "Macrophage colony-stimulating factor 1 receptor (Homo sapiens) (UniProt P07333)", "experiment": "Inhibition of CSF1R at 3 uM"}, "[18]": {"target": "Alpha-1A adrenergic receptor (Rattus norvegicus) (UniProt P43140)", "experiment": "Inhibition of rat adrenergic alpha1A receptor at 3 uM"}, "[19]": {"target": "Serine/threonine-protein kinase 38-like (Homo sapiens) (UniProt Q9Y2H1)", "sequence (Q9Y2H1 2-464 limits assumed)": "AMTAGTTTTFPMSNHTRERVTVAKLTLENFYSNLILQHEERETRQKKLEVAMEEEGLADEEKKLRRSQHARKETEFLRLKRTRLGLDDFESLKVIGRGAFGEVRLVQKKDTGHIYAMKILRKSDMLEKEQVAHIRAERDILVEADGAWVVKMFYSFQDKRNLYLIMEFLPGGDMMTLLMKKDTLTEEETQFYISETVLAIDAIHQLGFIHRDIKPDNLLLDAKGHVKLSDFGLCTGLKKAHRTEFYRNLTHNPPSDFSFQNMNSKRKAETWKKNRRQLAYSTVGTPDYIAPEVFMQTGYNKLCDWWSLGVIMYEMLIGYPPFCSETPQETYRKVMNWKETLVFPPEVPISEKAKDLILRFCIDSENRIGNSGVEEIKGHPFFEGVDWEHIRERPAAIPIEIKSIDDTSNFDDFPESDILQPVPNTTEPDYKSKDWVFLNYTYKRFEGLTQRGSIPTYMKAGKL", "experiment": "Inhibition of NDR2 at 3 uM"}, "[20]": {"target": "Tyrosine-protein kinase receptor TYRO3 (Homo sapiens) (UniProt Q06418)", "experiment": "Inhibition of TYRO3 at 3 uM"}, "[21]": {"target": "Tyrosine-protein kinase ZAP-70 (Homo sapiens) (UniProt P43403)", "sequence (P43403 whole entry)": "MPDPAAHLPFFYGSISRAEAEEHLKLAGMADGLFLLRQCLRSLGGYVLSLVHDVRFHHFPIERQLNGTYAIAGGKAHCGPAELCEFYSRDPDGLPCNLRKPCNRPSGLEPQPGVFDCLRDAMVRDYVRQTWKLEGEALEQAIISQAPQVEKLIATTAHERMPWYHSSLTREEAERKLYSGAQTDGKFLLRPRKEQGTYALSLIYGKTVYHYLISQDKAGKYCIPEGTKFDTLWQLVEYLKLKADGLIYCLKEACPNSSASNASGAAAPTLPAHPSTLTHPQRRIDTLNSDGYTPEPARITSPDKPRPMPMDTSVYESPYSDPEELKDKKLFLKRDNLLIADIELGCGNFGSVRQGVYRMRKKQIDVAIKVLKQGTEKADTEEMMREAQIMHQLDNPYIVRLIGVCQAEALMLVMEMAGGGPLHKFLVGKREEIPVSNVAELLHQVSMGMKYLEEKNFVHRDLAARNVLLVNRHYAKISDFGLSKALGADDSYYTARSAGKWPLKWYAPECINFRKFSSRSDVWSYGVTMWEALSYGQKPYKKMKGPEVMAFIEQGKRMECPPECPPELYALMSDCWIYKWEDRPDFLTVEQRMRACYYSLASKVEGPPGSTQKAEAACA", "experiment": "Inhibition of ZAP70 at 3 uM"}, "[22]": {"target": "Sodium-dependent dopamine transporter (Homo sapiens) (UniProt Q01959)", "experiment": "Inhibition of human DAT at 3 uM", "summary_of_the_method": "as §1"}, "[23]": {"target": "Endothelin-1 receptor (Homo sapiens) (UniProt P25101)", "experiment": "Inhibition of human endothelin ETA receptor at 3 uM", "summary_of_the_method": "as §1"}, "[24]": {"target": "Phosphatidylinositol 4-phosphate 3-kinase C2 domain-containing subunit beta (Homo sapiens) (UniProt O00750)", "experiment": "Inhibition of PIK3C2B at 3 uM"}, "[25]": {"organism": "Rattus norvegicus", "settings": "3 uM"}, "[26]": {"target": "Gamma-aminobutyric acid receptor subunit alpha-1 (Rattus norvegicus) (UniProt P62813)", "experiment": "Displacement of muscimol from rat GABAA1 receptor at 3 uM", "summary_of_the_method": "as §1"}, "[27]": {"target": "Phosphorylase b kinase gamma catalytic chain, skeletal muscle/heart isoform (Homo sapiens) (UniProt Q16816)", "experiment": "Inhibition of PHKG1 at 3 uM"}, "[28]": {"target": "Epidermal growth factor receptor (Homo sapiens) (UniProt P04626+P00533+Q15303+P21860)", "experiment": "Inhibition of EGFR S752-I759del mutant at 3 uM", "format": "protein assay", "summary_of_the_method": "(§2)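 Single-concentration kinase panel scoring: each value is the percentage of enzyme activity remaining relative to a DMSO-only control. An activity statistically indistinct from DMSO control was scored \"no hit\".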"}, "[29]": {"target": "Aurora kinase C (Homo sapiens) (UniProt Q9UQB9)", "sequence (Q9UQB9 whole entry)": "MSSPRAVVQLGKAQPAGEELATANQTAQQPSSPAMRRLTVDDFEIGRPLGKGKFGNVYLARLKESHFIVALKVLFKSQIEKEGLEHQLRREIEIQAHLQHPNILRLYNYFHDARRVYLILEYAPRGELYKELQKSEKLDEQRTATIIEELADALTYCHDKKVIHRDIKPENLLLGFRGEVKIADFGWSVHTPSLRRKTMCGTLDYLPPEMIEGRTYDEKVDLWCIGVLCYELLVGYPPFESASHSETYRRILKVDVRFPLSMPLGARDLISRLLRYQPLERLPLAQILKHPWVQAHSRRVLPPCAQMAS", "experiment": "Inhibition of AURKC at 3 uM"}, "[30]": {"target": "Cyclin-dependent kinase 8 (Homo sapiens) (UniProt P49336)", "experiment": "Inhibition of CDK8 at 3 uM"}, "[31]": {"target": "Serine/threonine-protein kinase PLK4 (Homo sapiens) (UniProt O00444)", "experiment": "Inhibition of PLK4 at 3 uM"}, "[32]": {"target": "Interferon-induced, double-stranded RNA-activated protein kinase (Homo sapiens) (UniProt P19525)", "experiment": "Inhibition of PRKR at 3 uM"}, "[33]": {"target": "TGF-beta receptor type-2 (Homo sapiens) (UniProt P37173)", "experiment": "Inhibition of TGFBR2 at 3 uM"}, "[34]": {"target": "Serine/threonine-protein kinase Nek1 (Homo sapiens) (UniProt Q96PY6)", "experiment": "Inhibition of NEK1 at 3 uM"}, "[35]": {"target": "RAC-beta serine/threonine-protein kinase (Homo sapiens) (UniProt P31751)", "experiment": "Inhibition of AKT2 at 3 uM"}, "[36]": {"target": "Serine/threonine-protein kinase N2 (Homo sapiens) (UniProt Q16513)", "experiment": "Inhibition of PKN2 at 3 uM"}, "[37]": {"target": "Glycogen synthase kinase-3 alpha (Homo sapiens) (UniProt P49840)", "sequence (P49840 2-483 limits assumed)": "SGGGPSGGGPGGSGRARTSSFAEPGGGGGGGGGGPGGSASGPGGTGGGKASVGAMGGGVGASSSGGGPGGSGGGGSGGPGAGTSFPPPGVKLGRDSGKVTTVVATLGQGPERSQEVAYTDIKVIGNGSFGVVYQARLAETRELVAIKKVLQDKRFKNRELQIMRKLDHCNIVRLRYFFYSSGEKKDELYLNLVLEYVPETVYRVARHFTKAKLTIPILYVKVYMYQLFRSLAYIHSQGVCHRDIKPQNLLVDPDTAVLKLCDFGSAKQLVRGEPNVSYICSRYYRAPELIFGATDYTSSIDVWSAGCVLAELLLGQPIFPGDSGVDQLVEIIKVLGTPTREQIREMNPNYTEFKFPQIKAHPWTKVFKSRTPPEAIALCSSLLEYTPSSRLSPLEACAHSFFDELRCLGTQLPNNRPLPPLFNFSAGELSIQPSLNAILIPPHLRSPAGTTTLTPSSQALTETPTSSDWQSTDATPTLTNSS", "experiment": "Inhibition of GSK3A at 3 uM"}, "[38]": {"target": "MAP kinase-interacting serine/threonine-protein kinase 2 (Homo sapiens) (UniProt Q9HBH9)", "experiment": "Inhibition of MKNK2 at 3 uM"}, "[39]": {"target": "Muscarinic acetylcholine receptor M2 (Homo sapiens) (UniProt P08172)", "experiment": "Inhibition of human muscarinic M2 receptor at 3 uM", "summary_of_the_method": "as §1"}, "[40]": {"organism": "Mus musculus", "settings": "3 uM"}, "[41]": {"target": "Dual specificity protein kinase CLK4 (Homo sapiens) (UniProt Q9HAZ1)", "experiment": "Inhibition of CLK4 at 3 uM"}, "[42]": {"target": "Tyrosine-protein kinase HCK (Homo sapiens) (UniProt P08631)", "experiment": "Inhibition of HCK at 3 uM"}, "[43]": {"target": "Tyrosine-protein kinase Fyn (Homo sapiens) (UniProt P06241)", "experiment": "Inhibition of FYN at 3 uM", "summary_of_the_method": "as §2"}, "[44]": {"target": "ALK tyrosine kinase receptor (Homo sapiens) (UniProt Q9UM73)", "experiment": "Inhibition of ALK at 3 uM"}}, "data": [{"smiles": "CN(C)CCOc1cc(-c2cn[nH]c2)ccc1NC(=O)C1COc2ccccc2O1", "note": "(centres undefined) [SR-3677]", "values": [{"measurement": "inhibition", "setting": "[1]", "value": -2, "unit": "%"}, {"measurement": "inhibition", "setting": "[2]", "value": "< 10", "unit": "%"}, {"measurement": "inhibition", "setting": "[3]", "value": "< 10", "unit": "%"}, {"measurement": "inhibition", "setting": "[4]", "value": "< 10", "unit": "%"}, {"measurement": "inhibition", "setting": "[5]", "value": "< 10", "unit": "%"}, {"measurement": "inhibition", "setting": "[6]", "value": "< 10", "unit": "%"}, {"measurement": "inhibition", "setting": "[7]", "value": "< 10", "unit": "%"}, {"measurement": "inhibition", "setting": "[8]", "value": "< 10", "unit": "%"}, {"measurement": "inhibition", "setting": "[9]", "value": 43, "unit": "%"}, {"measurement": "inhibition", "setting": "[10]", "value": "< 10", "unit": "%"}, {"measurement": "inhibition", "setting": "[11]", "value": 99.6, "unit": "%"}, {"measurement": "inhibition", "setting": "[12]", "value": "< 10", "unit": "%"}, {"measurement": "inhibition", "setting": "[13]", "value": "< 10", "unit": "%"}, {"measurement": "inhibition", "setting": "[14]", "value": "< 10", "unit": "%"}, {"measurement": "inhibition", "setting": "[15]", "value": "< 10", "unit": "%"}, {"measurement": "inhibition", "setting": "[16]", "value": "< 10", "unit": "%"}, {"measurement": "inhibition", "setting": "[17]", "value": "< 10", "unit": "%"}, {"measurement": "inhibition", "setting": "[18]", "value": 53, "unit": "%"}, {"measurement": "inhibition", "setting": "[19]", "value": "< 10", "unit": "%"}, {"measurement": "inhibition", "setting": "[20]", "value": "< 10", "unit": "%"}, {"measurement": "inhibition", "setting": "[21]", "value": "< 10", "unit": "%"}, {"measurement": "inhibition", "setting": "[22]", "value": 37, "unit": "%"}, {"measurement": "inhibition", "setting": "[23]", "value": 1, "unit": "%"}, {"measurement": "inhibition", "setting": "[24]", "value": "< 10", "unit": "%"}, {"measurement": "inhibition", "setting": "[25]", "value": 14, "unit": "%"}, {"measurement": "inhibition", "setting": "[26]", "value": 5, "unit": "%"}, {"measurement": "inhibition", "setting": "[27]", "value": "< 10", "unit": "%"}, {"measurement": "inhibition", "setting": "[28]", "value": "< 10", "unit": "%"}, {"measurement": "inhibition", "setting": "[29]", "value": "< 10", "unit": "%"}, {"measurement": "inhibition", "setting": "[30]", "value": "< 10", "unit": "%"}, {"measurement": "inhibition", "setting": "[31]", "value": "< 10", "unit": "%"}, {"measurement": "inhibition", "setting": "[32]", "value": "< 10", "unit": "%"}, {"measurement": "inhibition", "setting": "[33]", "value": "< 10", "unit": "%"}, {"measurement": "inhibition", "setting": "[34]", "value": "< 10", "unit": "%"}, {"measurement": "inhibition", "setting": "[35]", "value": "< 10", "unit": "%"}, {"measurement": "inhibition", "setting": "[36]", "value": "< 10", "unit": "%"}, {"measurement": "inhibition", "setting": "[37]", "value": "< 10", "unit": "%"}, {"measurement": "inhibition", "setting": "[38]", "value": "< 10", "unit": "%"}, {"measurement": "inhibition", "setting": "[39]", "value": 4, "unit": "%"}, {"measurement": "inhibition", "setting": "[40]", "value": -2, "unit": "%"}, {"measurement": "inhibition", "setting": "[41]", "value": 90, "unit": "%"}, {"measurement": "inhibition", "setting": "[42]", "value": "< 10", "unit": "%"}, {"measurement": "inhibition", "setting": "[43]", "value": "< 10", "unit": "%"}, {"measurement": "inhibition", "setting": "[44]", "value": "< 10", "unit": "%"}]}]}
